# Laboratory results reported in ChEMBL document CHEMBL1147076, “Antitumor activity of MLN8054, an orally active small-molecule inhibitor of Aurora A kinase” (Proc Natl Acad Sci U S A, 2007).
# Tests used:
# [1] = target: Tyrosine-protein kinase Fer (Homo sapiens) (UniProt P16591); test: Activity of human Fer kinase at 1 uM
# Method in brief: (§1)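 Single-point kinase profiling: each kinase in a 226-kinase panel tested with compound at 1 μM and ATP at 10 μM in every assay, run by an external screening service.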
# [2] = target: Fibroblast growth factor receptor 4 (Homo sapiens) (UniProt P22455); test: Activity of human FGFR4 kinase at 1 uM
# [3] = target: Macrophage colony-stimulating factor 1 receptor (Homo sapiens) (UniProt P07333); test: Activity of human FMS kinase at 1 uM
# [4] = target: G protein-coupled receptor kinase 6 (Homo sapiens) (UniProt P43250); test: Activity of human GRK6 kinase at 1 uM
# [5] = target: Homeodomain-interacting protein kinase 2 (Homo sapiens) (UniProt Q9H2X6); test: Activity of human HIPK2 kinase at 1 uM; method in brief: as §1
# [6] = target: Tyrosine-protein kinase JAK2 (Homo sapiens) (UniProt O60674); test: Activity of human JAK2 kinase at 1 uM
# [7] = target: LIM domain kinase 1 (Homo sapiens) (UniProt P53667); test: Activity of human LIMK1 kinase at 1 uM
# [8] = target: Dual specificity mitogen-activated protein kinase kinase 1 (Homo sapiens) (UniProt Q02750); test: Activity of human MEK1 kinase at 1 uM
# [9] = target: Dual specificity mitogen-activated protein kinase kinase 7 (Homo sapiens) (UniProt O14733); test: Activity of human MKK7-beta kinase at 1 uM
# [10] = target: Serine/threonine-protein kinase MRCK alpha (Homo sapiens) (UniProt Q5VT25); test: Activity of human MRCKalpha kinase at 1 uM
# [11] = target: Serine/threonine-protein kinase 24 (Homo sapiens) (UniProt Q9Y6E0); test: Activity of human MST3 kinase at 1 uM
# [12] = target: Serine/threonine-protein kinase PAK 2 (Homo sapiens) (UniProt Q13177); test: Activity of human PAK2 kinase at 1 uM
# Method in brief: (§2)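 Single-point screen in a 226-kinase panel run by an outside service. Test compound at 1 μM with ATP at 10 μM in every assay. Other assay conditions are not given.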
# [13] = target: Serine/threonine-protein kinase PAK 6 (Homo sapiens) (UniProt Q9NQU5); test: Activity of human PAK6 kinase at 1 uM; method in brief: as §2
# [14] = target: Phosphorylase b kinase gamma catalytic chain, liver/testis isoform (Homo sapiens) (UniProt P15735); test: Activity of human PhKgamma2 kinase at 1 uM; method in brief: as §2
# [15] = target: Phosphatidylinositol 4,5-bisphosphate 3-kinase catalytic subunit gamma isoform (Homo sapiens) (UniProt P48736); test: Activity of human PI 3-kinase gamma at 1 uM; method in brief: as §1
# [16] = organism: Homo sapiens; test: Activity of human PKA kinase at 1 uM; method in brief: as §2
# [17] = target: Protein kinase C beta type (Homo sapiens) (UniProt P05771); test: Activity of human PKC-beta-2 kinase at 1 uM; method in brief: as §2
# [18] = target: Protein kinase C epsilon type (Homo sapiens) (UniProt Q02156); test: Activity of human PKCepsilon kinase at 1 uM; method in brief: as §1
# [19] = target: Protein kinase C eta type (Homo sapiens) (UniProt P24723); test: Activity of human PKCeta kinase at 1 uM; method in brief: as §2
# [20] = target: Serine/threonine-protein kinase D1 (Homo sapiens) (UniProt Q15139); test: Activity of human PKCmu kinase at 1 uM; method in brief: as §1
# [21] = target: Serine/threonine-protein kinase PLK3 (Homo sapiens) (UniProt Q9H4B4); test: Activity of human Plk3 kinase at 1 uM
# Method in brief: (§3)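 Single-concentration screen across a 226-kinase panel run by an outside provider; test compound at 1 μM with 10 μM ATP in every assay. Other conditions not detailed.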
# [22] = target: Macrophage-stimulating protein receptor (Homo sapiens) (UniProt Q04912); test: Activity of human Ron kinase at 1 uM; method in brief: as §2
# [23] = target: Ribosomal protein S6 kinase alpha-3 (Homo sapiens) (UniProt P51812); test: Activity of human Rsk2 kinase at 1 uM; method in brief: as §2
# [24] = test system: Mitogen-activated protein kinase 14 (Homo sapiens), Q16539 [T106M]; test: Activity of human SAPK2a T106M mutant kinase at 1 uM; method in brief: as §3
# [25] = target: Mitogen-activated protein kinase 13 (Homo sapiens) (UniProt O15264); test: Activity of human SAPK4 kinase at 1 uM; method in brief: as §2
# [26] = target: SRSF protein kinase 1 (Homo sapiens) (UniProt Q96SB4); test: Activity of human SRPK1 kinase at 1 uM; method in brief: as §3
# [27] = target: SRSF protein kinase 2 (Homo sapiens) (UniProt P78362); test: Activity of human SRPK2 kinase at 1 uM; method in brief: as §2
# [28] = target: Ephrin type-A receptor 4 (Homo sapiens) (UniProt P54764); test: Activity of human EphA4 kinase at 1 uM
# [29] = target: Serine/threonine-protein kinase WNK2 (Homo sapiens) (UniProt Q9Y3S1); test: Activity of human WNK2 kinase at 1 uM; method in brief: as §3
# [30] = Inhibition of CAMK2 by radioactive flashplate assay
# [31] = test system: PC-3; test: Antitumor activity against human PC3 cells xenografted into athymic nude NCR nu/nu mouse at 10 mg/kg, po BID after 21 days relative to control; format: functional
# Method in brief: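 Oral dosing for 21 days in 10% hydroxypropyl-β-cyclodextrin/5% sodium bicarbonate. Caliper volumes, L × W2 × 0.5. TGI = (Δcontrol − Δtreated average volume) × 100/Δcontrol.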
# [32] = target: Tyrosine-protein kinase BTK (Homo sapiens) (UniProt Q06187); test: Activity of human BTK kinase at 1 uM
# [33] = target: Calcium/calmodulin-dependent protein kinase type IV (Homo sapiens) (UniProt Q16566); test: Activity of human CaMK4 kinase at 1 uM
# [34] = target: Cyclin-dependent kinase 2/cyclin A (Homo sapiens) (UniProt P24941+P20248+P78396); test: Activity of human CDK2/cyclin A kinase at 1 uM; format: protein-complex assay
# [35] = target: Cyclin-dependent kinase 2/cyclin E1 (Homo sapiens) (UniProt P24864+P24941); test: Activity of human CDK2/cyclin E kinase at 1 uM; format: protein-complex assay
# [36] = target: Cyclin-dependent kinase 7/ cyclin H (Homo sapiens) (UniProt P51946+P50613); test: Activity of human CDK7/cyclin H/MAT1 kinase at 1 uM; format: protein-complex assay; method in brief: as §1
# [37] = target: Serine/threonine-protein kinase Chk1 (Homo sapiens) (UniProt O14757); test: Activity of human CHK1 kinase at 1 uM; method in brief: as §1
# [38] = test system: PC-3; test: Cell cycle arrest in human PC3 cells by accumulation at S phase at 1 uM after 24 hrs by flow cytometry relative to control; format: functional
# Method in brief: (§4)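 DNA content profiles by flow cytometry of PC-3 prostate tumor cells exposed to drug diluted in DMSO for 24 or 48 h. Phase distribution was compared with DMSO-treated control cells.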
# [39] = test system: PC-3; test: Cell cycle arrest in human PC3 cells by accumulation at >4N phase at 1 uM after 24 hrs by flow cytometry relative to control; format: functional
# [40] = test system: PC-3; test: Cell cycle arrest in human PC3 cells by accumulation at G1 phase at 4 uM after 24 hrs by flow cytometry relative to control; format: functional; method in brief: as §4
# [41] = test system: PC-3; test: Cell cycle arrest in human PC3 cells by accumulation at >4N phase at 1 uM after 48 hrs by flow cytometry relative to control; format: functional
# Chain of Tyrosine-protein kinase JAK2 (Homo sapiens) (O60674 whole entry, the tested form may be a part): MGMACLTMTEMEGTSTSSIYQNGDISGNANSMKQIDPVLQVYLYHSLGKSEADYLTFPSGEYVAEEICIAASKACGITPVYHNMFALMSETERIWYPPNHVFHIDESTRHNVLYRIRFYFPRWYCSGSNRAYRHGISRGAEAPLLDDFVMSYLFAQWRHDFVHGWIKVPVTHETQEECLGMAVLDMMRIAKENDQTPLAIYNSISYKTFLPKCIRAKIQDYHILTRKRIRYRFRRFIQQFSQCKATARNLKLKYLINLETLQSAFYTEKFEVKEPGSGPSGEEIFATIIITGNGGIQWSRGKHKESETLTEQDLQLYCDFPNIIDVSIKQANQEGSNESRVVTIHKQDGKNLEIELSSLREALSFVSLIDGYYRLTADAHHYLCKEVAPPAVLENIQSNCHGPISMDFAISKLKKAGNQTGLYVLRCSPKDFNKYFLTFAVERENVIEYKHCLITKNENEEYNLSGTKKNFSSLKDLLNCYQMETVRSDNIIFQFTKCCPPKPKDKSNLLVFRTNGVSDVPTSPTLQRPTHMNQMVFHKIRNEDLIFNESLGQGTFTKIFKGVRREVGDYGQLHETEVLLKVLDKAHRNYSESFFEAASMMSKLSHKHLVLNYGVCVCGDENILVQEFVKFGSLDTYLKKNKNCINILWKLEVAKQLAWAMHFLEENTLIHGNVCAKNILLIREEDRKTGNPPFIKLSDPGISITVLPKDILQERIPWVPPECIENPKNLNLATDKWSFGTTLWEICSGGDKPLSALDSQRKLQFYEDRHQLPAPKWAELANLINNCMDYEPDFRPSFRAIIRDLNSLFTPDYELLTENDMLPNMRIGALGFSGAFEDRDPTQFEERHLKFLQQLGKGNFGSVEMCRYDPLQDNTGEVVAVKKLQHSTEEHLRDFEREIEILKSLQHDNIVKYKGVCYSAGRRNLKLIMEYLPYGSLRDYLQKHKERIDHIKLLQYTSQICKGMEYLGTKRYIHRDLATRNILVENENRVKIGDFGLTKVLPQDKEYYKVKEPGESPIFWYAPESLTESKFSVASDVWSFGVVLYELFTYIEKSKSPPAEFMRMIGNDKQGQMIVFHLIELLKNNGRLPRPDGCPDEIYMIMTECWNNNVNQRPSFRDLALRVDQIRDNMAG
# Chain of Serine/threonine-protein kinase PLK3 (Homo sapiens) (Q9H4B4 whole entry, looked up): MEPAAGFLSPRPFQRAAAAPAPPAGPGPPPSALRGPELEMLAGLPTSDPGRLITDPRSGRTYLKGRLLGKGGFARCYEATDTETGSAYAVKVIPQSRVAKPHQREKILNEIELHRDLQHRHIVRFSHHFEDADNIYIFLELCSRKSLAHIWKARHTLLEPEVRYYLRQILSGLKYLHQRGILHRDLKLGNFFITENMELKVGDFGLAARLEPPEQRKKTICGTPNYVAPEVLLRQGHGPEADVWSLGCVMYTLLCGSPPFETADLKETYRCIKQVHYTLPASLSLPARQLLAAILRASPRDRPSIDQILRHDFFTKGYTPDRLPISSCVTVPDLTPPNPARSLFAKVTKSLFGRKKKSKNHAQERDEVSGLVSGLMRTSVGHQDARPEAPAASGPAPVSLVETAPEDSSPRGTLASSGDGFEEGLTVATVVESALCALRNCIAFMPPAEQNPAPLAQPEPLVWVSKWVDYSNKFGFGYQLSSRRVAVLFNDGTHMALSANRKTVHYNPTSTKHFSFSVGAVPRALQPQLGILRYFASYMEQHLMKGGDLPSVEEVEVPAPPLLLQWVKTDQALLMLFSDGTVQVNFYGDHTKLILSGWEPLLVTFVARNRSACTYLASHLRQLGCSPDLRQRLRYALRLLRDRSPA
# Chain of Serine/threonine-protein kinase Chk1 (Homo sapiens) (O14757 whole entry): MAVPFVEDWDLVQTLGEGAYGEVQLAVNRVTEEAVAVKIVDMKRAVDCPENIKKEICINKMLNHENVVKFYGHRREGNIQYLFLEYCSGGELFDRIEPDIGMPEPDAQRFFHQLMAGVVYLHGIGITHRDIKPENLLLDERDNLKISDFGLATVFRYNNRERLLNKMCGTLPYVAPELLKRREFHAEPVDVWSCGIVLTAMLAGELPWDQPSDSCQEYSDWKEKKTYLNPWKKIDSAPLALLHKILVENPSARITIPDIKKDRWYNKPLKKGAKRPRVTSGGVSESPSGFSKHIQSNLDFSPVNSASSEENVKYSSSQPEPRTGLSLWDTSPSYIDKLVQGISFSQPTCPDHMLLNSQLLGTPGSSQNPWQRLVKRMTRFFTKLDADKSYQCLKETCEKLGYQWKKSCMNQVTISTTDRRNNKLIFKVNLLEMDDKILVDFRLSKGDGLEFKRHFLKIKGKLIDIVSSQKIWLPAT
# Chain of Macrophage-stimulating protein receptor (Homo sapiens) (Q04912 25-304 limits assumed): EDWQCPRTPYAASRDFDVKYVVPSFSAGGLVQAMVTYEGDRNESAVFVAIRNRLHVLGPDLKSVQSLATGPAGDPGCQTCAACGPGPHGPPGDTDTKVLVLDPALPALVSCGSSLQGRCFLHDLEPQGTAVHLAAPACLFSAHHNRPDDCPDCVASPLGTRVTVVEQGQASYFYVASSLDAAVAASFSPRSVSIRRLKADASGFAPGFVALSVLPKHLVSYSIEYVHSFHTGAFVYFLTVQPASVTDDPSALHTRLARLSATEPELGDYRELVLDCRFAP
# Chain of Macrophage-stimulating protein receptor (Homo sapiens) (Q04912 310-1400 limits assumed): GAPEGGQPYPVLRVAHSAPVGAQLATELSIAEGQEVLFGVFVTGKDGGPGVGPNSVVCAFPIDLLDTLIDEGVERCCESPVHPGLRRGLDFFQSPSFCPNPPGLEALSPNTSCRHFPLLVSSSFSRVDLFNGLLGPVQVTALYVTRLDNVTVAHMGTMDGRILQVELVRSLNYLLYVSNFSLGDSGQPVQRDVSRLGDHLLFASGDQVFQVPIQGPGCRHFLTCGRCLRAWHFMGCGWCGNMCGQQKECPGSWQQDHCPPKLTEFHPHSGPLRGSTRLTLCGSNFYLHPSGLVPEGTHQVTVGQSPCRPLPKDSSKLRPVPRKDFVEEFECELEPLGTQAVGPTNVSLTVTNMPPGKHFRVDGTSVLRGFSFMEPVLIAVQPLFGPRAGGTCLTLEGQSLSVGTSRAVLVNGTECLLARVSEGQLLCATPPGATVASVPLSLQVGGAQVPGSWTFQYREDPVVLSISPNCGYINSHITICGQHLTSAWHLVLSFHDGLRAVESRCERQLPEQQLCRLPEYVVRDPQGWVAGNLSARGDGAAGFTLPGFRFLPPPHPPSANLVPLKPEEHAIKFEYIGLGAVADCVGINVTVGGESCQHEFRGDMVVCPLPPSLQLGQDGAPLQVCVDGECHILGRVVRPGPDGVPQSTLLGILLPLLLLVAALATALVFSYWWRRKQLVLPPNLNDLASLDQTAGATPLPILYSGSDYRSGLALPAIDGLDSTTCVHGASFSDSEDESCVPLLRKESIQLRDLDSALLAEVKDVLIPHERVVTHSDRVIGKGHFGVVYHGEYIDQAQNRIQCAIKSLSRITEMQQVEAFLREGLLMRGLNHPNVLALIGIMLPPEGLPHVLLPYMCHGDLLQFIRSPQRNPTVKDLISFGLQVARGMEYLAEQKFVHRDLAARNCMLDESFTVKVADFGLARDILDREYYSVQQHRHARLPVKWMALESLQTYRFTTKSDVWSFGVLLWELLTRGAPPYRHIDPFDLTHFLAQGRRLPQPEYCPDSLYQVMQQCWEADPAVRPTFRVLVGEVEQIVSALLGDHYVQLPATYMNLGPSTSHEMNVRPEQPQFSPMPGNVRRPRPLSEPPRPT
# Chain of Ribosomal protein S6 kinase alpha-3 (Homo sapiens) (P51812 whole entry): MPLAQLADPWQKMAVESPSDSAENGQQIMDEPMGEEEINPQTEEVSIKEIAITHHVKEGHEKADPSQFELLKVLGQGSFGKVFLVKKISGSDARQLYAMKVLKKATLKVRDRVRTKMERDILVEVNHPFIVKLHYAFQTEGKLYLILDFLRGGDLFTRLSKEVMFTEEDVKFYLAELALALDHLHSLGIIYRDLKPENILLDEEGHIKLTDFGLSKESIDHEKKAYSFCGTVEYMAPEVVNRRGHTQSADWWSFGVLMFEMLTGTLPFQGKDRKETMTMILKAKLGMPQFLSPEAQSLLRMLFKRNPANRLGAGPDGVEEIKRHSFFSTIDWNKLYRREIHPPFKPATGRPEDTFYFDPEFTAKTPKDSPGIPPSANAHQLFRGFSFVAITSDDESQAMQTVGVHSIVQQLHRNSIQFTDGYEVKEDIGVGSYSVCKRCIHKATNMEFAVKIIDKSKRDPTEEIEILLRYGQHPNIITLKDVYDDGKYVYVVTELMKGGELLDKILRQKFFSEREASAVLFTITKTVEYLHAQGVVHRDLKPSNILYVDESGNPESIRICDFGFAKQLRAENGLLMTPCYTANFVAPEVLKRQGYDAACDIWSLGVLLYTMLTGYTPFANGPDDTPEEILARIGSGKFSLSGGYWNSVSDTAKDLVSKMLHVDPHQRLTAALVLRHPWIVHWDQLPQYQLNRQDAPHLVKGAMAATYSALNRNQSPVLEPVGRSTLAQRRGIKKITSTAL
# Chain of LIM domain kinase 1 (Homo sapiens) (P53667 whole entry, looked up, the tested form may be a part): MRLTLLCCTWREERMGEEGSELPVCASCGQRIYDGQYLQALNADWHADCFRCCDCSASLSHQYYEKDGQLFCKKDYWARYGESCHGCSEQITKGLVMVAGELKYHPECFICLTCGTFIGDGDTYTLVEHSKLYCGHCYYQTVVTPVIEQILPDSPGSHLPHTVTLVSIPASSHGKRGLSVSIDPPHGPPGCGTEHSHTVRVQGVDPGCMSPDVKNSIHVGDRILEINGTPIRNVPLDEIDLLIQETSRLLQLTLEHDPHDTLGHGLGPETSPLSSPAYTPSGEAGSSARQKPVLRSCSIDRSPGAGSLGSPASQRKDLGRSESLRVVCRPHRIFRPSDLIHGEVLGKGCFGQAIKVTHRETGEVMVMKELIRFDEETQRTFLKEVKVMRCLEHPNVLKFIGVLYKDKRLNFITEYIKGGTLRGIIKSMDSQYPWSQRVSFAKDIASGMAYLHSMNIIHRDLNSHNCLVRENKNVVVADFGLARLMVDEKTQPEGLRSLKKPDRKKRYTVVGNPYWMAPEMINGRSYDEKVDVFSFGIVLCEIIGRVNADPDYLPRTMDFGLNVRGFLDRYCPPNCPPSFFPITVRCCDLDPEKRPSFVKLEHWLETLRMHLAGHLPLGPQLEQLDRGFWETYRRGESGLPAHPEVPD
smiles,measurement,setting,value
O=C(O)c1ccc(Nc2ncc3c(n2)-c2ccc(Cl)cc2C(c2c(F)cccc2F)=NC3)cc1 [MLN-8054],Activity,[1],57%
same,Activity,[2],115%
same,Activity,[3],95%
same,Activity,[4],110%
same,Activity,[5],112%
same,Activity,[6],92%
same,Activity,[7],110%
same,Activity,[8],110%
same,Activity,[9],95%
same,Activity,[10],101%
same,Activity,[11],107%
same,Activity,[12],100%
same,Activity,[13],108%
same,Activity,[14],98%
same,Activity,[15],106%
same,Activity,[16],100%
same,Activity,[17],100%
same,Activity,[18],123%
same,Activity,[19],120%
same,Activity,[20],112%
same,Activity,[21],105%
same,Activity,[22],94%
same,Activity,[23],76%
same,Activity,[24],130%
same,Activity,[25],87%
same,Activity,[26],105%
same,Activity,[27],87%
same,Activity,[28],90%
same,Activity,[29],109%
same,IC50,[30],> 100 µM
same,Activity,[31],73%
same,Activity,[32],90%
same,Activity,[33],104%
same,Activity,[34],96%
same,Activity,[35],97%
same,Activity,[36],105%
same,Activity,[37],109%
same,Activity,[38],14.9%
same,Activity,[39],3.7%
same,Activity,[40],23%
same,Activity,[41],7%
